Measured values from ChEMBL document CHEMBL4732112, “Synthesis and in vitro evaluation of novel spiroketopyrazoles as acetyl-CoA carboxylase inhibitors and potential antitumor agents” (Eur J Med Chem, 2021).

Key:
Acetyl-CoA carboxylase 1 = Acetyl-CoA carboxylase 1 (Homo sapiens, UniProt Q13085); experiment: Inhibition of recombinant human C-terminal His-tagged ACC1 (1 to 2383 residues) expressed in baculovirus infected Sf9 insect cells at 5 uM preincubated for 15 mins followed by substrate addition and measured after 60 mins by ADP-glo luminescence assay relative to control
HepG2 [1] = experiment: Cell cycle arrest in human HepG2 cells assessed as accumulation at G2/M phase at 1 uM measured after 48 hrs by propidium iodide staining based flow cytometry (reference value: 13.58%); format: functional
HepG2 [2] = experiment: Cell cycle arrest in human HepG2 cells assessed as reduction in cyclin D1 expression at 10 uM measured after 48 hrs by Western blot analysis relative to control; format: functional; parameters: scale not given: the % may be the effect or the level left
Summary of the method: (§1)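 HepG2 cells treated for 48 h and lysed. Lysates cleared at 12000 rpm for 15 min and protein measured by BCA. Run on SDS-PAGE, transferred to PVDF, blocked in 5% BSA, primary antibody at 4 °C overnight, then DyLight 800 secondary. Infrared imaging and densitometry against β-actin. Mean ± SD, n=3.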

HepG2 [3] = experiment: Cell cycle arrest in human HepG2 cells assessed as reduction in CDK4 expression at 10 uM measured after 48 hrs by Western blot analysis relative to control; format: functional; parameters: scale not given: the % may be the effect or the level left; summary of the method: as §1
HepG2 [4] = experiment: Induction of apoptosis in human HepG2 cells assessed as early apoptotic cells at 1 uM measured after 48 hrs by Annexin V-FITC/propidium iodide staining based flow cytometry (reference value: 4.03%); format: functional
Summary of the method: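 HepG2 cells incubated with the stated concentrations for 48 h, harvested, and stained with Annexin V-FITC and propidium iodide protected from light. Viable, early apoptotic, late apoptotic and necrotic fractions quantified by flow cytometry. Mean ± SD, n=3.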

HepG2 [5] = experiment: Induction of apoptosis in human HepG2 cells assessed as viable cells at 5 uM measured after 48 hrs by Annexin V-FITC/propidium iodide staining based flow cytometry (reference value: 95.6%); format: functional; details: read-out: Activity
HepG2 [6] = experiment: Antiproliferative activity against human HepG2 cells assessed as combination index at 0.175 uM measured after 72 hrs in presence of 0.35 uM doxorubicin by MTT assay; format: functional

Work on CC(C)(C)n1cc2c(n1)C(=O)CC1(CCN(C(=O)c3cc(-c4ccncc4)nc4ccccc34)CC1)O2 yielded an inhibition (Acetyl-CoA carboxylase 1) of 100%, an Activity (HepG2 [1]) of 10.86% and an Activity (HepG2 [2]) of 43.92%. It also gave an Activity (HepG2 [3]) of 60.76%, an Activity (HepG2 [4]) of 11.6% and a viability at 5 µM (HepG2 [5]) of 44.8%. It also gave a CI (HepG2 [6]) of 0.737.
